Source: ChEMBL document CHEMBL1135676, “Comparative molecular field analysis of substrates for an aryl sulfotransferase based on catalytic mechanism and protein homology modeling” (J Med Chem, 2002)

Columns and labels:
not read [1] = substrate: Oc1ccc2ccccc2c1; assay: not read
not read [2] = substrate: Oc1ccccc1; assay: not read
[3] = biological target: Aryl sulfotransferase IV (Rattus norvegicus); assay: (§1) Apparent Michaelis constant (Km) against Arylsulfotransferase (AST IV)
Outline: (§2)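 Recombinant rat hepatic AST IV, expressed in E. coli and purified. Each reaction held 1.0 μg enzyme, 0.2 mM PAPS, 8.3 mM 2-mercaptoethanol, varying substrate and 0.25 M potassium phosphate at pH 7.0. Mixtures were preincubated 2 min at 37 °C, started with enzyme, run 10 min at 37 °C and stopped with methanol. Substrate-dependent PAP formation was read by HPLC and corrected with substrate-free controls. kcat is in min⁻¹ and apparent Km in M.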

[4] = substrate: CC(=O)Nc1ccc(O)cc1; assay: as §1
Outline: as §2

[5] = substrate: CC(C)[C@H](O)c1ccccc1; assay: as §1
Outline: as §2

[6] = substrate: CCCCCCCCCc1ccc(O)cc1; assay: as §1
Outline: as §2

[7] = substrate: CCCCCCCc1ccc(CO)cc1; assay: as §1
Outline: as §2

[8] = substrate: CCCCCCCc1ccc(O)cc1; assay: as §1
Outline: as §2

[9] = substrate: CCCCCC[C@H](O)c1ccccc1; assay: as §1
Outline: as §2

[10] = substrate: CCCCCCc1ccc(CO)cc1; assay: as §1
Outline: as §2

[11] = substrate: CCCCC[C@H](O)c1ccccc1; assay: as §1
Outline: as §2

[12] = substrate: CCCCCc1ccc(CO)cc1; assay: as §1
Outline: as §2

[13] = substrate: CCCCCc1ccc(O)cc1; assay: as §1
Outline: as §2

[14] = substrate: CCCC[C@H](O)c1ccccc1; assay: as §1
Outline: as §2

[15] = substrate: CCCCc1ccc(CO)cc1; assay: as §1
Outline: as §2

[16] = substrate: CCCCc1ccc(O)cc1; assay: as §1
Outline: as §2

[17] = substrate: CCCN(O)c1ccccc1; assay: as §1
Outline: as §2

[18] = substrate: CCC[C@H](O)c1ccccc1; assay: as §1
Outline: as §2

[19] = substrate: CCCc1ccc(CO)cc1; assay: as §1
Outline: as §2

[20] = substrate: CCCc1ccc(O)cc1; assay: as §1
Outline: as §2

[21] = substrate: CCN(O)c1ccccc1; assay: as §1
Outline: as §2

[22] = substrate: CC[C@H](O)c1ccccc1; assay: as §1
Outline: as §2

[23] = substrate: CCc1ccc(O)cc1; assay: as §1
Outline: as §2

[24] = substrate: CN(O)c1ccccc1; assay: as §1
Outline: as §2

[25] = substrate: CN[C@@H](C)C(O)c1ccccc1; assay: as §1
Outline: as §2

[26] = substrate: CN[C@H](C)[C@H](O)c1ccccc1; assay: as §1
Outline: as §2

[27] = substrate: COC(=O)[C@@H](N)Cc1ccc(O)cc1; assay: as §1
Outline: as §2

[28] = substrate: C[C@@H](O)c1ccccc1; assay: as §1
Outline: as §2

[29] = substrate: C[C@H](O)c1ccccc1; assay: as §1
Outline: as §2

[30] = substrate: Cc1ccc(CO)cc1; assay: as §1
Outline: as §2

[31] = substrate: Cc1ccc(O)cc1; assay: as §1
Outline: as §2

[32] = substrate: O=C(CBr)Nc1ccc(O)cc1; assay: as §1
Outline: as §2

[33] = substrate: O=[N+]([O-])c1ccc(CO)cc1; assay: as §1
Outline: as §2

[34] = substrate: O=[N+]([O-])c1ccc(O)c(Cl)c1; assay: as §1
Outline: as §2

[35] = substrate: OC1CCCc2ccccc21; assay: as §1
Outline: as §2

[36] = substrate: OCc1c[nH]c2ccccc12; assay: as §1
Outline: as §2

[37] = substrate: OCc1ccc2ccccc2c1; assay: as §1
Outline: as §2

[38] = substrate: OCc1cccc2ccccc12; assay: as §1
Outline: as §2

[39] = substrate: OCc1ccccc1; assay: as §1
Outline: as §2

[40] = substrate: OCc1ccoc1; assay: as §1
Outline: as §2

[41] = substrate: ONc1ccc(Cl)cc1; assay: as §1
Outline: as §2

[42] = substrate: ONc1ccccc1; assay: as §1
Outline: as §2

[43] = substrate: Oc1ccc(-c2ccccc2)cc1; assay: as §1
Outline: as §2

[44] = substrate: [H][C@]12CC3(c4ccc(O)cc4)C[C@]([H])(C1)C[C@@]([H])(C3)C2; assay: as §1
Outline: as §2

B1: Sulfotransferase 1A1 (Rattus norvegicus) (protein)
chain: MEFSRPPLVHVKGIPLIKYFAETIGPLQNFTAWPDDLLISTYPKSGTTWMSEILDMIYQGGKLEKCGRAPIYARVPFLEFKCPGVPSGLETLEETPAPRLLKTHLPLSLLPQSLLDQKVKVIYIARNAKDVVVSYYNFYNMAKLHPDPGTWDSFLENFMDGEVSYGSWYQHVKEWWELRHTHPVLYLFYEDIKENPKREIKKILEFLGRSLPEETVDSIVHHTSFKKMKENCMTNYTTIPTEIMDHNVSPFMRKGTTGDWKNTFTVAQNERFDAHYAKTMTDCDFKFRCEL
Question: B1 was tested. Which Km (not read [1]) did it give?
Answer: 8 µM

Question: And the Vmax (not read [1])?
Answer: 1.13 µM/min

Question: And the Km (not read [2])?
Answer: 19 µM

Question: And the Vmax (not read [2])?
Answer: 0.35 µM/min

Question: What about the Km [3] of the same protein?
Answer: 60 µM

Question: And the Vmax [3]?
Answer: 0.182 µM/min

Question: And the Km [4]?
Answer: 92 µM

Question: What about the Vmax [4] of the same protein?
Answer: 0.181 µM/min

Question: What about the Km [5] of the same protein?
Answer: 1360 µM

Question: And the Vmax [5]?
Answer: 0.0061 µM/min

Question: And the Km [6]?
Answer: 109 µM

Question: What about the Vmax [6] of the same protein?
Answer: 0.091 µM/min

Question: What about the Km [7] of the same protein?
Answer: 410 µM

Question: And the Vmax [7]?
Answer: 0.133 µM/min

Question: And the Km [8]?
Answer: 61 µM

Question: What about the Vmax [8] of the same protein?
Answer: 0.132 µM/min

Question: And the Km [9]?
Answer: 20 µM

Question: What about the Vmax [9] of the same protein?
Answer: 0.0052 µM/min

Question: And the Km [10]?
Answer: 30 µM

Question: And the Vmax [10]?
Answer: 0.0967 µM/min

Question: What about the Km [11] of the same protein?
Answer: 7 µM

Question: And the Vmax [11]?
Answer: 0.0021 µM/min

Question: And the Km [12]?
Answer: 20 µM

Question: What about the Vmax [12] of the same protein?
Answer: 0.109 µM/min

Question: And the Km [13]?
Answer: 9 µM

Question: And the Vmax [13]?
Answer: 0.208 µM/min

Question: And the Km [14]?
Answer: 10 µM

Question: And the Vmax [14]?
Answer: 0.0305 µM/min

Question: And the Km [15]?
Answer: 30 µM

Question: What about the Vmax [15] of the same protein?
Answer: 0.13 µM/min

Question: What about the Km [16] of the same protein?
Answer: 5 µM

Question: And the Vmax [16]?
Answer: 0.296 µM/min

Question: What about the Km [17] of the same protein?
Answer: 161 µM

Question: And the Vmax [17]?
Answer: 0.0986 µM/min

Question: What about the Km [18] of the same protein?
Answer: 360 µM

Question: What about the Vmax [18] of the same protein?
Answer: 0.0085 µM/min

Question: And the Km [19]?
Answer: 40 µM

Question: What about the Vmax [19] of the same protein?
Answer: 0.178 µM/min

Question: What about the Km [20] of the same protein?
Answer: 6 µM

Question: And the Vmax [20]?
Answer: 0.427 µM/min

Question: And the Km [21]?
Answer: 650 µM

Question: And the Vmax [21]?
Answer: 0.273 µM/min

Question: What about the Km [22] of the same protein?
Answer: 240 µM

Question: What about the Vmax [22] of the same protein?
Answer: 0.0099 µM/min

Question: And the Km [23]?
Answer: 10 µM

Question: And the Vmax [23]?
Answer: 0.41 µM/min

Question: And the Km [24]?
Answer: 119 µM

Question: And the Vmax [24]?
Answer: 0.085 µM/min

Question: What about the Km [25] of the same protein?
Answer: 6990 µM

Question: What about the Vmax [25] of the same protein?
Answer: 0.0225 µM/min

Question: What about the Km [26] of the same protein?
Answer: 11000 µM

Question: And the Vmax [26]?
Answer: 0.0404 µM/min

Question: What about the Km [27] of the same protein?
Answer: 4000 µM

Question: And the Vmax [27]?
Answer: 0.35 µM/min

Question: What about the Km [28] of the same protein?
Answer: 1730 µM

Question: And the Vmax [28]?
Answer: 0.0206 µM/min

Question: And the Km [29]?
Answer: 250 µM

Question: And the Vmax [29]?
Answer: 0.0337 µM/min

Question: What about the Km [30] of the same protein?
Answer: 600 µM

Question: And the Vmax [30]?
Answer: 0.508 µM/min

Question: What about the Km [31] of the same protein?
Answer: 10 µM

Question: And the Vmax [31]?
Answer: 0.32 µM/min

Question: What about the Km [32] of the same protein?
Answer: 22 µM

Question: What about the Vmax [32] of the same protein?
Answer: 0.095 µM/min

Question: And the Km [33]?
Answer: 199 µM

Question: And the Vmax [33]?
Answer: 0.0206 µM/min

Question: And the Km [34]?
Answer: 5 µM

Question: What about the Vmax [34] of the same protein?
Answer: 0.028 µM/min

Question: What about the Km [35] of the same protein?
Answer: 30 µM

Question: And the Vmax [35]?
Answer: 0.0287 µM/min

Question: And the Km [36]?
Answer: 29 µM

Question: What about the Vmax [36] of the same protein?
Answer: 0.0332 µM/min

Question: And the Km [37]?
Answer: 26 µM

Question: And the Vmax [37]?
Answer: 0.0776 µM/min

Question: What about the Km [38] of the same protein?
Answer: 30 µM

Question: What about the Vmax [38] of the same protein?
Answer: 0.026 µM/min

Question: And the Km [39]?
Answer: 50 µM

Question: And the Vmax [39]?
Answer: 0.0305 µM/min

Question: What about the Km [40] of the same protein?
Answer: 960 µM

Question: And the Vmax [40]?
Answer: 0.0102 µM/min

Question: What about the Km [41] of the same protein?
Answer: 26 µM

Question: What about the Vmax [41] of the same protein?
Answer: 0.035 µM/min

Question: What about the Km [42] of the same protein?
Answer: 230 µM

Question: And the Vmax [42]?
Answer: 0.043 µM/min

Question: And the Km [43]?
Answer: 91 µM

Question: And the Vmax [43]?
Answer: 0.212 µM/min

Question: What about the Km [44] of the same protein?
Answer: 1 µM

Question: What about the Vmax [44] of the same protein?
Answer: 0.0472 µM/min
